Laboratory results published in PMC9299185 (Pest Management Science, 2021).
pIC50: −log10 of the molar value. Read-outs that look alike come from different tables or passages of the source.

How the values were obtained:
honey bee CYP9Q3 [1] = biological target: T1, honey bee CYP9Q3 (Apis mellifera, UniProt A0A7M7LMV1); test: Fluorescence-based BOMFC probe assay with recombinantly expressed CYP9Q3; format: biochemical; conditions: for Hill slope CYP9Q3: fungicides
T1 sequence (A0A7M7LMV1 1-517): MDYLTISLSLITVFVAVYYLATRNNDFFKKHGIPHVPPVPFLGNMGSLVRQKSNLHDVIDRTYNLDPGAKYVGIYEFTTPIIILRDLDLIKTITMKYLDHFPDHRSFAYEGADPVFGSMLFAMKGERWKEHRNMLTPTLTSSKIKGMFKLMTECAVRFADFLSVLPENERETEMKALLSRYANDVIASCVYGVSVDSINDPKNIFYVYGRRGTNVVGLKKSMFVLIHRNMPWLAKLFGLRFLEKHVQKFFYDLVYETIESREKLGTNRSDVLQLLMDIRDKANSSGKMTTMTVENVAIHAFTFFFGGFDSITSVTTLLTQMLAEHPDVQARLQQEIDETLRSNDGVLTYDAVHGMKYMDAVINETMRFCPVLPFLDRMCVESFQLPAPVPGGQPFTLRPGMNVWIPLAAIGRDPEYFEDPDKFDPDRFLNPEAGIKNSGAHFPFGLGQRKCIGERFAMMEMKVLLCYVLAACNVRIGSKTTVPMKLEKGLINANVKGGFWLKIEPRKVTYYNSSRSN
T1 sequence (A0A8U1CY41 1-694 partner): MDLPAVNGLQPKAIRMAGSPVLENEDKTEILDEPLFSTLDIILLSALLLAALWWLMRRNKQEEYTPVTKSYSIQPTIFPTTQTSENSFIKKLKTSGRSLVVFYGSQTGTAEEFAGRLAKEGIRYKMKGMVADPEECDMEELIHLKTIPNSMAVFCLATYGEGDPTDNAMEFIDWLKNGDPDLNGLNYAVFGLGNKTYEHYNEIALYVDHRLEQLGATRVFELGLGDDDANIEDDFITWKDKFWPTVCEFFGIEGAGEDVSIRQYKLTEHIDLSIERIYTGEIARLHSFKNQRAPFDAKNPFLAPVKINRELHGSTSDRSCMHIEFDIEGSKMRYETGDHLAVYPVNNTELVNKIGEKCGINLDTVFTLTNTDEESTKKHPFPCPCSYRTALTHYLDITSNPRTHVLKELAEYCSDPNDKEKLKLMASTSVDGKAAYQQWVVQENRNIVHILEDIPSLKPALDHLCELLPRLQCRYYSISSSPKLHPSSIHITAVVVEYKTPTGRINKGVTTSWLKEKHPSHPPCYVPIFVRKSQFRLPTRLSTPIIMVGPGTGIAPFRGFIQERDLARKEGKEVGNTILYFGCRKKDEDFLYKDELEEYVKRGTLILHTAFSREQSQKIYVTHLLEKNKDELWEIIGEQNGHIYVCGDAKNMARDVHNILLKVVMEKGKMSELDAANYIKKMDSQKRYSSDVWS

honey bee CYP9Q2 [2] = biological target: T2, honey bee CYP9Q2 (Apis mellifera, UniProt A0A7M7R6F2); test: Fluorescence-based BOMFC probe assay with recombinantly expressed CYP9Q2; format: biochemical; conditions: for Hill slope CYP9Q2: fungicides
T2 sequence (A0A7M7R6F2 1-532): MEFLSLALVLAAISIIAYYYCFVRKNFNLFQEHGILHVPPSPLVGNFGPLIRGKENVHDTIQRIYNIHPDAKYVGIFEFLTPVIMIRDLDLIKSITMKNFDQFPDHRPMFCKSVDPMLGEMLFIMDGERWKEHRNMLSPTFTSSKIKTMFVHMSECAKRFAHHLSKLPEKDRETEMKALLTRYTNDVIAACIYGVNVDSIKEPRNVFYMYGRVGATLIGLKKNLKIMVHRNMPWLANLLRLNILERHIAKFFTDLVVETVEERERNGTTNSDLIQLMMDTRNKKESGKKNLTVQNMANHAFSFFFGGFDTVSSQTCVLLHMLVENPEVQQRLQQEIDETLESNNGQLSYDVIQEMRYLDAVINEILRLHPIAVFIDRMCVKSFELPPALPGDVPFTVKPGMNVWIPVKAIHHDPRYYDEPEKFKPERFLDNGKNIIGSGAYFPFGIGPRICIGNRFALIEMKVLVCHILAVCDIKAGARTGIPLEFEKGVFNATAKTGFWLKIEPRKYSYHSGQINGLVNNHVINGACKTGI
T2 sequence (A0A8U1CY41 1-694 partner): T1 sequence (A0A8U1CY41 1-694 partner)

[3] = Honey bee acute contact toxicity and synergism study; format: in vivo, Apis mellifera; conditions: female, Apis mellifera (honey bee), in vivo, topical, honey bee mortality
Method in brief: (§1)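 OECD 214 acute contact test, modified for the synergist. Mixed-age workers came from the honey super of three queen-right colonies untreated for at least 6 months. Propiconazole was applied at 10 μg/bee. Controls received acetone or propiconazole alone. Mortality was scored at 48 h. Groups were compared by unpaired t-test (P < 0.01), with SEM shown.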

[4] = system: Apis mellifera worker bees; test: as above; format: in vivo; conditions: for effect of propiconazole pretreatment on acute contact toxicity: 10 μg/bee propiconazole 1 h prior to insecticide application
Method in brief: as §1

[5] = system: transgenic Drosophila melanogaster CYP9Q2 × Hsp70; test: Drosophila diet overlay bioassay, strain expressing honey bee CYP9Q2; format: in vivo; conditions: for LD50 48 h: CYP9Q2 × Hsp70 adults, diet overlay; for RR (resistance ratio): LD50 of CYP9Q2 × Hsp70 divided by LD50 of Empty × Hsp70; for Slope: probit analysis, CYP9Q2 × Hsp70
Method in brief: (§2)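 F1 adults came from crossing UAS strains carrying honey bee CYP9Q2 or CYP9Q3, or a control strain lacking the transgene, with a GAL4-Hsp70 driver. Flies were heat-shocked at 37 °C three times for 30 min the day before, then again just before testing. The test compound in acetone was diluted 1:2 in water with 0.1% (w/v) Triton X-100 and spread over artificial diet. Mortality was scored at 48 h. Values came from probit analysis; resistance ratio = transgenic LD50 / control LD50.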

[6] = system: Apis mellifera worker bees; conditions: honey bee, reported value; cited from earlier work
honey bee CYP6AQ1 = biological target: T3, honey bee CYP6AQ1 (Apis mellifera, UniProt F1DPP0); test: Fluorescence-based BOMFC probe assay with recombinantly expressed CYP6AQ1; format: biochemical; conditions: for inhibition of CYP6AQ1-mediated BOMFC metabolism: 100 μM
T3 sequence (F1DPP0 1-514): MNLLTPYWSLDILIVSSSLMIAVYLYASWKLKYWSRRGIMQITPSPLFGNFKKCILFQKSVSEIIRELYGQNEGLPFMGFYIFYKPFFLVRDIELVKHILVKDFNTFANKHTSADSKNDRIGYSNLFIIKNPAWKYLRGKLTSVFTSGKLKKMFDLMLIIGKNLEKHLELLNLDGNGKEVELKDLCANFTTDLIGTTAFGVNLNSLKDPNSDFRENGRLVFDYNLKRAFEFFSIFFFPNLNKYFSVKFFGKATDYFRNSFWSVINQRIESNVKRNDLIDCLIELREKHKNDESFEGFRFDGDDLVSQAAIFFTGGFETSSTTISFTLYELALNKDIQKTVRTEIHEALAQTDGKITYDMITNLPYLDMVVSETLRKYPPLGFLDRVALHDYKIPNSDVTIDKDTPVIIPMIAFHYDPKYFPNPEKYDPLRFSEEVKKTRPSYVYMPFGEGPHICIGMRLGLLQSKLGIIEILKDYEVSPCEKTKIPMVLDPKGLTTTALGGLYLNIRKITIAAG
T3 sequence (A0A8U1CY41 1-694 partner): T1 sequence (A0A8U1CY41 1-694 partner)

[7] = system: transgenic Drosophila melanogaster CYP9Q3 × Hsp70; test: Drosophila diet overlay bioassay, strain expressing honey bee CYP9Q3; format: in vivo; conditions: for LD50 48 h: CYP9Q3 × Hsp70 adults, diet overlay; for RR (resistance ratio): LD50 of CYP9Q3 × Hsp70 divided by LD50 of Empty × Hsp70; for Slope: probit analysis, CYP9Q3 × Hsp70
Method in brief: as §2

[8] = system: Drosophila melanogaster Empty × Hsp70 (reference control strain); test: Drosophila diet overlay bioassay, control strain; format: in vivo; conditions: Empty × Hsp70 adults
Method in brief: as §2

honey bee CYP9Q2 [9] = biological target: T2, honey bee CYP9Q2; conditions: BOMFC probe, ref Haas et al. (2021)[33], cited from earlier work
honey bee CYP9Q3 [10] = biological target: T1, honey bee CYP9Q3; conditions: BOMFC probe, ref Haas et al. (2021)[33], cited from earlier work
[11] = IC50 CYP9Q3, fungicides, BOMFC probe
[12] = IC50 CYP9Q2, fungicides, BOMFC probe
[13] = IC50 CYP9Q3, diamides, BOMFC probe 6.5 μM
[14] = IC50 CYP9Q2, diamides, BOMFC probe 15 μM
[15] = highest concentration tested, 100 μM

SMILES: O=C(Nc1ccccc1-c1ccc(Cl)cc1)c1cccnc1Cl [Boscalid, boscalid]
- pIC50 (honey bee CYP9Q3 [1]; [11]): 5.38
- Hill slope CYP9Q3 (honey bee CYP9Q3 [1]; BOMFC probe): −1.05
- pIC50 (honey bee CYP9Q2 [2]; [12]): < 5.00

SMILES: CNC(=O)c1cc(Cl)cc(C)c1NC(=O)c1cc(Br)nn1-c1ncccc1Cl [Chlorantraniliprole]
- pIC50 (honey bee CYP9Q3 [1]; [13]): 4.76
- mortality at 48 h ([3]; 0.2 μg/bee, topical 0.2 μg/bee CPR alone, 48 h): 3.6%
- mortality at 48 h ([3]; 2 μg/bee, topical 2 μg/bee CPR alone, 48 h, ± SEM, n = 3): 12%
- mortality at 48 h ([3]; topical application of 2 μg/bee and 0.2 μg/bee CPR alone): < 15%
- effect of propiconazole pretreatment on acute contact toxicity [4]: significantly increased
- LD50 48 h [5]: 96.2 ppm
- RR (resistance ratio) [5]: 4.34
- Slope [5]: 1.74
- LD50 [6]: > 4 μg/bee
- pIC50 (honey bee CYP6AQ1): < 4.00
- inhibition of CYP6AQ1-mediated BOMFC metabolism (honey bee CYP6AQ1): not inhibited
- pIC50 (honey bee CYP9Q2 [2]; [14]): 4.03
- LD50 48 h [7]: 155 ppm
- RR (resistance ratio) [7]: 6.99
- Slope [7]: 2.86
- LD50 48 h [8]: 22.2 ppm

SMILES: N#Cc1c(Cl)c(Cl)c(Cl)c(C#N)c1Cl [Chlorothalonil, chlorothalonil]
- pIC50 (honey bee CYP9Q3 [1]; [11]): < 5.00
- pIC50 (honey bee CYP9Q2 [2]; [12]): < 5.00

SMILES: Cc1cc(C2CC2)nc(Nc2ccccc2)n1 [Cyprodinil]
- pIC50 (honey bee CYP9Q3 [1]; [11]): < 5.00
- pIC50 (honey bee CYP9Q2 [2]; [12]): < 5.00

SMILES: CC1COC(Cn2cncn2)(c2ccc(Oc3ccc(Cl)cc3)cc2Cl)O1 (centres unmarked) [Difenoconazole, difenoconazole]
- pIC50 (honey bee CYP9Q3 [1]; [11]): 7.49
- pIC50 (honey bee CYP9Q3 [1]; IC50 CYP9Q3, lowest IC50 value): ~7.52
- Hill slope CYP9Q3 (honey bee CYP9Q3 [1]; BOMFC probe): −1.02
- pIC50 (honey bee CYP9Q2 [2]; [12]): 7.48
- pIC50 (honey bee CYP9Q2 [2]; IC50 CYP9Q2, lowest IC50 value): ~7.52
- Hill slope CYP9Q2 (honey bee CYP9Q2 [2]; BOMFC probe): −0.81

SMILES: N#CC(CCc1ccc(Cl)cc1)(Cn1cncn1)c1ccccc1 (centres unmarked) [Fenbuconazole, fenbuconazole]
- pIC50 (honey bee CYP9Q3 [1]; [11]): 7.24
- Hill slope CYP9Q3 (honey bee CYP9Q3 [1]; BOMFC probe): −0.86
- pIC50 (honey bee CYP9Q2 [2]; [12]): 7.39
- Hill slope CYP9Q2 (honey bee CYP9Q2 [2]; BOMFC probe): −0.67

SMILES: Cc1cc(C(F)(C(F)(F)F)C(F)(F)F)ccc1NC(=O)c1cccc(I)c1C(=O)NC(C)(C)CS(C)(=O)=O [Flubendiamide, flubendiamide]
- pIC50 (honey bee CYP9Q3 [1]; [13]): < 4.00
- interaction with BOMFC metabolism by CYP9Q3 (honey bee CYP9Q3 [1]; [15]): did not show any obvious interaction
- mortality at 48 h ([3]; 100 μg/bee, FLB doses of 100 μg/bee, acute contact): < 5%
- effect of propiconazole pretreatment on acute contact toxicity [4]: not influenced
- LD50 48 h [5]: 253 ppm
- RR (resistance ratio) [5]: 1.73
- Slope [5]: 4.62
- pIC50 (honey bee CYP6AQ1): < 4.00
- inhibition of CYP6AQ1-mediated BOMFC metabolism (honey bee CYP6AQ1): did not show any obvious interaction
- pIC50 (honey bee CYP9Q2 [2]; [14]): < 4.00
- interaction with BOMFC metabolism by CYP9Q2 (honey bee CYP9Q2 [2]; [15]): did not show any obvious interaction
- LD50 48 h [7]: 179 ppm
- RR (resistance ratio) [7]: 1.23
- Slope [7]: 6.97
- LD50 48 h [8]: 147 ppm

SMILES: CC(C)NC(=O)N1CC(=O)N(c2cc(Cl)cc(Cl)c2)C1=O [Iprodione, iprodione]
- pIC50 (honey bee CYP9Q3 [1]; [11]): < 5.00
- pIC50 (honey bee CYP9Q2 [2]; [12]): < 5.00

SMILES: CC1(C)CCC(Cc2ccc(Cl)cc2)C1(O)Cn1cncn1 (centres unmarked) [Metconazole, metconazole]
- pIC50 (honey bee CYP9Q3 [1]; [11]): 7.24
- Hill slope CYP9Q3 (honey bee CYP9Q3 [1]; BOMFC probe): −1.03
- pIC50 (honey bee CYP9Q2 [2]; [12]): 7.48
- Hill slope CYP9Q2 (honey bee CYP9Q2 [2]; BOMFC probe): −0.6

SMILES: CCCC1COC(Cn2cncn2)(c2ccc(Cl)cc2Cl)O1 (centres unmarked) [Propiconazole, propiconazole]
- effect on control bees ([4]; propiconazole only, 10 μg/bee, test period 48 h): remained unaffected
- Hill slope CYP9Q2 (honey bee CYP9Q2 [9]): −0.88
- pIC50 (honey bee CYP9Q2 [9]; read-out: IC50 CYP9Q2): 6.82
- Hill slope CYP9Q3 (honey bee CYP9Q3 [10]): −1.10
- pIC50 (honey bee CYP9Q3 [10]; read-out: IC50 CYP9Q3): 7.14

SMILES: COC(=O)N(OC)c1ccccc1COc1ccn(-c2ccc(Cl)cc2)n1 [Pyraclostrobin, pyraclostrobin]
- pIC50 (honey bee CYP9Q3 [1]; [11]): 5.11
- Hill slope CYP9Q3 (honey bee CYP9Q3 [1]; BOMFC probe): −0.56
- pIC50 (honey bee CYP9Q2 [2]; [12]): < 5.00
